From ChEMBL document CHEMBL4665711, “Synthesis of (Z)-3-(arylamino)-1-(3-phenylimidazo[1,5-a]pyridin-1-yl)prop-2-en-1-ones as potential cytotoxic agents” (Bioorg Med Chem Lett, 2020)
Activity calls are given as the source filed them. The calls are words filed in the database; no cut-off is given here.

Columns and labels:
[1] = system: HCT-116; test: Induction of cell cycle arrest in human HCT-116 cells assessed as G0/G1 phase at 0.5 uM incubated for 48 hrs by propidium iodide based flow cytometry analysis (reference value: 28.2 %); format: functional
[2] = system: HCT-116; test: Induction of mitochondrial membrane potential loss in human HCT-116 cells assessed as cells with hyperpolarized mitochondria by measuring decrease in J-aggregates red fluorescence intensity at 0.5 uM incubated for 48 hrs by JC1 staining based flow cytometry analysis (reference value: 86.42 %); format: functional; set-up: scale not given: the % may be the effect or the level left
[3] = system: HCT-116; test: Induction of mitochondrial membrane potential loss in human HCT-116 cells assessed as cells with depolarized mitochondria by measuring increase in J-monomer green fluorescence intensity at 2.5 uM incubated for 48 hrs by JC1 staining based flow cytometry analysis (reference value: 12.53 %); format: functional
[4] = system: HCT-116; test: Induction of apoptosis in human HCT-116 cells assessed as early apoptotic cells at 1 uM incubated for 48 hrs by annexin-V and propidium iodide staining based flow cytometry analysis (reference value: 1.87 %); format: functional
[5] = system: HCT-116; test: Induction of cell cycle arrest in human HCT-116 cells assessed as G2/M phase at 1 uM incubated for 48 hrs by propidium iodide based flow cytometry analysis (reference value: 15.3 %); format: functional
[6] = system: HCT-116; test: Induction of apoptosis in human HCT-116 cells assessed as early apoptotic cells at 0.5 uM incubated for 48 hrs by annexin-V and propidium iodide staining based flow cytometry analysis (reference value: 1.87 %); format: functional
[7] = system: HCT-116; test: Induction of apoptosis in human HCT-116 cells assessed as increase in late apoptotic cells incubated for 48 hrs by annexin-V and propidium iodide staining based flow cytometry analysis; format: functional, cell-based; details: dose microM 0.5-2.5, time 48.0 hrs
[8] = system: HCT-116; test: Induction of apoptosis in human HCT-116 cells assessed as reduction in green fluorescence intensity at 0.5 to 2.5 uM incubated for 24 hrs by acridine orange staining based microscopic analysis; format: functional, cell-based; details: dose microM 0.5-2.5, time 24.0 hrs
How it was run: (§1)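 HCT-116 cells were incubated at 0.5, 1.0 and 2.5 µM for 24 h and stained with acridine orange. Green fluorescence (excitation 480-490 nm), chromatin distribution and blebbing were inspected microscopically at 200× against untreated controls.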

[9] = system: HCT-116; test: Induction of cell cycle arrest in human HCT-116 cells assessed as G2/M phase at 0.5 uM incubated for 48 hrs by propidium iodide based flow cytometry analysis (reference value: 15.3 %); format: functional
[10] = system: HCT-116; test: Induction of apoptosis in human HCT-116 cells assessed as viable cells at 0.5 uM incubated for 48 hrs by annexin-V and propidium iodide staining based flow cytometry analysis (reference value: 96.29 %); format: functional; details: read-out: Activity
[11] = system: HCT-116; test: Induction of apoptosis in human HCT-116 cells assessed as membrane blebbing at 0.5 to 2.5 uM incubated for 24 hrs by acridine orange staining based microscopic analysis; format: functional, cell-based; details: dose microM 0.5-2.5, time 24.0 hrs; how it was run: as §1
[12] = system: HCT-116; test: Induction of apoptosis in human HCT-116 cells assessed as late apoptotic cells at 0.5 uM incubated for 48 hrs by annexin-V and propidium iodide staining based flow cytometry analysis (reference value: 1.48 %); format: functional
[13] = system: A549; test: Cytotoxicity against human A549 cells assessed as reduction in cell viability incubated for 48 hrs by MTT assay; format: functional, cell-based; details: A549, 48 h
How it was run: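 Cancer cell lines were exposed to drug for 48 h, and the 50% inhibitory concentration was determined. Values are averages of three individual experiments. A549, HCT-116, BT-474 and MDA-MB-231 are human lines; B16F10 is a murine melanoma line.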

[14] = system: HCT-116; test: Induction of cell cycle arrest in human HCT-116 cells assessed as G0/G1 phase incubated for 48 hrs by propidium iodide based flow cytometry analysis; format: functional; details: dose microM 0.5-2.5, time 48.0 hrs
[15] = system: HCT-116; test: Induction of apoptosis in human HCT-116 cells assessed as viable cells at 2.5 uM incubated for 48 hrs by annexin-V and propidium iodide staining based flow cytometry analysis (reference value: 96.29 %); format: functional; details: read-out: Activity
[16] = system: HCT-116; test: Induction of cell cycle arrest in human HCT-116 cells assessed as S phase at 2.5 uM incubated for 48 hrs by propidium iodide based flow cytometry analysis (reference value: 7.8 %); format: functional
[17] = system: HCT-116; test: Induction of apoptosis in human HCT-116 cells assessed as late apoptotic cells at 1 uM incubated for 48 hrs by annexin-V and propidium iodide staining based flow cytometry analysis (reference value: 1.48 %); format: functional
[18] = system: HCT-116; test: Induction of ROS production in human HCT-116 cells incubated for 24 hrs by DCFDA staining based fluorescence microscopic analysis; format: functional, cell-based; details: dose microM 0.5-2.5, time 24.0 hrs
How it was run: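 For intracellular ROS, HCT-116 cells were incubated at 0.5, 1 and 2.5 µM for 24 h and stained with DCFDA. Cells were imaged by fluorescence microscopy, and DCF fluorescence was quantified at 480/535 nm excitation/emission in arbitrary units against control.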

## O=C(/C=C\Nc1ccc(Cl)cc1)c1nc(-c2ccc(F)cc2)n2ccccc12
[1]
  Activity: 31.5%
[2]
  Activity: 85.48%
[3]
  Activity: 20.68%
[4]
  Activity: 3.78%
[5]
  Activity: 16.4%
[6]
  Activity: 6.17%
[7]
  Activity: Dose-dependent effect
[8]
  Activity: Active
[9]
  Activity: 15%
[10]
  viability at 0.5 µM: 87.5%
[11]
  Activity: Active
[12]
  Activity: 5.7%
[13]
  IC50: 5.09 µM
[14]
  Activity: Dose-dependent effect
[15]
  viability at 2.5 µM: 77.4%
[16]
  Activity: 8.5%
[17]
  Activity: 6.94%
[18]
  Activity: Dose-dependent effect
